Test results: ChEMBL document CHEMBL1137015, “Improved, selective, human intestinal carboxylesterase inhibitors designed to modulate 7-ethyl-10-[4-(1-piperidino)-1-piperidino]carbonyloxycamptothecin (Irinotecan; CPT-11) toxicity” (J Med Chem, 2009)
Active and inactive are the calls of the source.

Experiments:
[1] = Inhibition of human intestinal CE-mediated O-nitrophenyl acetate hydrolysis by spectrophotometry
Summary of the method: (§1)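 Enzyme activity read spectrophotometrically as release of o-nitrophenol from o-nitrophenyl acetate across increasing inhibitor concentrations. Inhibitors were freshly dissolved in DMSO, typically as 10mM stocks. Fractional inhibition was plotted against inhibitor concentration and fitted to a partial-inhibition equation including Ks, α and β. Inhibition mode was chosen by Akaike's information criteria, and Ki was taken from the best-fit model.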

[2] = target: T1, Liver carboxylesterase 1 (Homo sapiens, UniProt P23141); assay: Inhibition of human liver CE1-mediated O-nitrophenyl acetate hydrolysis by spectrophotometry; summary of the method: as §1
T1 sequence (P23141 whole entry): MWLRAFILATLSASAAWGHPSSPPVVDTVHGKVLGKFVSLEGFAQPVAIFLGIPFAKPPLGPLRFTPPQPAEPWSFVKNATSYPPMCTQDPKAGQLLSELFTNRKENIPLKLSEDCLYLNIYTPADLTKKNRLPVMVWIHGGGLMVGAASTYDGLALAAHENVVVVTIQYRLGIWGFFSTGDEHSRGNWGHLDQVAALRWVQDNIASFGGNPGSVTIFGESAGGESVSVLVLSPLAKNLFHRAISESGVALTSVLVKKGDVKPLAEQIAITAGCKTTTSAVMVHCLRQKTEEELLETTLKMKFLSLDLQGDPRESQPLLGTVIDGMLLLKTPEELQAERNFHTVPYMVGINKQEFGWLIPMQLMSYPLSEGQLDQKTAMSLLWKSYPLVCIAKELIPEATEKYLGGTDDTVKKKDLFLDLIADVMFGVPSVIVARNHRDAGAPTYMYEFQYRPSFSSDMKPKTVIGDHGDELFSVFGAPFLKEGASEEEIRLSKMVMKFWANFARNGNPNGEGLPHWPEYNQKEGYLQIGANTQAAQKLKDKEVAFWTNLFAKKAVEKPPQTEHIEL

[3] = Inhibition of human intestinal CE-mediated irinotecan hydrolysis
Summary of the method: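 Human intestinal CE (25 U per reaction; 1 U converts 1 nmole o-nitrophenyl acetate/min) with 20µM CPT-11 in 50mM Hepes pH7.4, inhibitor 1nM to 100µM. Incubated 37°C for 5 min, stopped with cold acidified methanol, centrifuged. SN-38 measured by reverse phase HPLC. Fractional inhibition fitted to partial inhibition equation, model chosen by Akaike's criteria, Ki from best fit.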

[4] = target: Acetylcholinesterase (Homo sapiens) (UniProt P22303); assay: Inhibition of human AchE using acetylthiocholine as substrate by spectrophotometric multiwell plate assay
Acetylcholinesterase (Homo sapiens), sequence (P22303 whole entry): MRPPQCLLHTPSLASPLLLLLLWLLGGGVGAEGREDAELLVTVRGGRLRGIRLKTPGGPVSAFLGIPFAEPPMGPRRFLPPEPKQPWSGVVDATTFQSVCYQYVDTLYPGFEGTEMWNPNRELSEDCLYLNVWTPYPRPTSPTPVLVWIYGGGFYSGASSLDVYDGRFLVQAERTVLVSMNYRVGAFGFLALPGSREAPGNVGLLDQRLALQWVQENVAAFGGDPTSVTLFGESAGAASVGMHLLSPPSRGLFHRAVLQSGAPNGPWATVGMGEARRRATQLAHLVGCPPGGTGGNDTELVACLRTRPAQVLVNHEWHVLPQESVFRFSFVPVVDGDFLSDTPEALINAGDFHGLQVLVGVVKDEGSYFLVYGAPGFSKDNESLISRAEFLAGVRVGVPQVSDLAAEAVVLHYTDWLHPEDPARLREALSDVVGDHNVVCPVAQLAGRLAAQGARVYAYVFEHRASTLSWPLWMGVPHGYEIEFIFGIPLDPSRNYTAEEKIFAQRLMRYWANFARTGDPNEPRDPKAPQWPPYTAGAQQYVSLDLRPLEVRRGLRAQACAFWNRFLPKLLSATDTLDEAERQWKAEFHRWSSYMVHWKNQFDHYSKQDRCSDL

[5] = target: Cholinesterase (Homo sapiens) (UniProt P06276); assay: Inhibition of human BchE using butyrylthiocholine as substrate by spectrophotometric multiwell plate assay
Cholinesterase (Homo sapiens), sequence (P06276 whole entry): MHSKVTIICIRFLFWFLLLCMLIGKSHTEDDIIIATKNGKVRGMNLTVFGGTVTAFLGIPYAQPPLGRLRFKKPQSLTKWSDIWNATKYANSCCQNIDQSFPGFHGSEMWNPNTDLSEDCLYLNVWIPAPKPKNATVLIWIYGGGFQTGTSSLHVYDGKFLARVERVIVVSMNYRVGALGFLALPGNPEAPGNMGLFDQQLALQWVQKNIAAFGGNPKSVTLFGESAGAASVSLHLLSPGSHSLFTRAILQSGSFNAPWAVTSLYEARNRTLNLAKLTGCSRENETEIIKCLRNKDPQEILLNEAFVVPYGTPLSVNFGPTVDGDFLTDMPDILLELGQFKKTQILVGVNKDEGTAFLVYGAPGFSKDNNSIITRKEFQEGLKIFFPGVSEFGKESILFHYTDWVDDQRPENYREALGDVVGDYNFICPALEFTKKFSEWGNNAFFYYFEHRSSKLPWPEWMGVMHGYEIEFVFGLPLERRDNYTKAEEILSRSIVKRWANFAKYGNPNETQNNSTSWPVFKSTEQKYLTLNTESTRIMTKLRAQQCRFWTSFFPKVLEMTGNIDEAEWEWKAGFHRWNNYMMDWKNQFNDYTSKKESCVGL

Compound: O=S(=O)(Nc1ccc(NS(=O)(=O)c2ccc(Br)cc2)cc1)c1ccc(Br)cc1
- Ki [1]: 85.2 nM
- Ki [2]: > 100000 nM
- Ki [3]: 44 nM
- Activity [4]: inactive
- Activity [5]: inactive

Compound: O=S(=O)(Nc1ccc2c(c1)Cc1cc(NS(=O)(=O)c3ccccc3)ccc1-2)c1ccccc1
- Ki [1]: 90.8 nM
- Ki [2]: > 100000 nM
- Ki [3]: 84.7 nM
- Activity [4]: inactive
- Activity [5]: inactive

Compound: O=S(=O)(Nc1ccc2c(c1)Cc1cc(NS(=O)(=O)c3cc(F)c(F)c(F)c3)ccc1-2)c1cc(F)c(F)c(F)c1
- Ki [1]: 18.6 nM
- Ki [2]: > 100000 nM
- Ki [3]: 58.1 nM
- Activity [4]: inactive
- Activity [5]: inactive

Compound: O=S(=O)(Nc1ccc(NS(=O)(=O)c2cc(F)c(F)c(F)c2)cc1)c1cc(F)c(F)c(F)c1
- Ki [1]: 210 nM
- Ki [2]: > 100000 nM
- Ki [3]: 192 nM
- Activity [4]: inactive
- Activity [5]: inactive

Compound: O=S(=O)(Nc1ccc2c(c1)Cc1cc(NS(=O)(=O)c3cccc(Cl)c3)ccc1-2)c1cccc(Cl)c1
- Ki [1]: 13.9 nM
- Ki [2]: > 100000 nM
- Ki [3]: 52.8 nM
- Activity [4]: inactive
- Activity [5]: inactive

Compound: O=S(=O)(Nc1ccc(NS(=O)(=O)c2c(F)cccc2F)cc1)c1c(F)cccc1F
- Ki [1]: 5260 nM
- Ki [2]: > 100000 nM
- Ki [3]: > 100000 nM
- Activity [4]: inactive
- Activity [5]: inactive

Compound: Cc1c(C)c(NS(=O)(=O)c2ccc(F)cc2)c(C)c(C)c1NS(=O)(=O)c1ccc(F)cc1
- Ki [1]: > 100000 nM
- Ki [2]: > 100000 nM
- Ki [3]: > 100000 nM
- Activity [4]: inactive
- Activity [5]: inactive

Compound: Cc1c(C)c(NS(=O)(=O)c2cc(Cl)cc(Cl)c2)c(C)c(C)c1NS(=O)(=O)c1cc(Cl)cc(Cl)c1
- Ki [1]: 2600 nM
- Ki [2]: > 100000 nM
- Ki [3]: > 100000 nM
- Activity [4]: inactive
- Activity [5]: inactive

Compound: O=S(=O)(Nc1ccc(NS(=O)(=O)c2cccc(F)c2)cc1)c1cccc(F)c1
- Ki [1]: 248 nM
- Ki [2]: > 100000 nM
- Ki [3]: 152 nM
- Activity [4]: inactive
- Activity [5]: inactive

Compound: O=S(=O)(Nc1ccc(NS(=O)(=O)c2cccc(Cl)c2)cc1)c1cccc(Cl)c1
- Ki [1]: 74 nM
- Ki [2]: > 100000 nM
- Ki [3]: 62 nM
- Activity [4]: inactive
- Activity [5]: inactive

Compound: O=S(=O)(Nc1c(F)c(F)c(NS(=O)(=O)c2ccc(Br)cc2)c(F)c1F)c1ccc(Br)cc1
- Ki [1]: 23.4 nM
- Ki [2]: > 100000 nM
- Ki [3]: 28 nM
- Activity [4]: inactive
- Activity [5]: inactive
